The record followed here is ChEMBL document CHEMBL1147651, “Orally active 1,2,4-trioxanes: synthesis and antimalarial assessment of a new series of 9-functionalized 3-(1-arylvinyl)-1,2,5-trioxaspiro[5.5]undecanes against multi-drug-resistant plasmodium yoelii nigeriensis in mice” (2006).

Each structure is given as a SMILES string.

What all share (assay type): functional
For assay [1], the system named is Plasmodium yoelii nigeriensis. Nature of the assay: Antimalarial activity against multidrug-resistant Plasmodium yoelii nigeriensis in mice (Mus musculus) at 96 mg/kg/day peroral dose after 4 days. The following applies: route oral. In short, it runs like this: (§1)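 Colony-bred Swiss mice (25 ± 1 g) were given 1 × 10⁶ parasitized RBC on day 0. Groups of five were dosed orally from day 0 to 3 in two divided doses daily, 0.1 mL per dose, in groundnut oil (hemisuccinates in 5% NaHCO₃). Parasitemia was read from thin blood smears on days 4–28. % suppression = [(C − T)/C] × 100 against untreated controls. β-Arteether served as positive control.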

The subject of assay [2] is Plasmodium yoelii nigeriensis. Kind of assay: Antimalarial activity against multidrug-resistant Plasmodium yoelii nigeriensis in mice (Mus musculus) at 48 mg/kg/day peroral dose over 4 days. The following applies: route oral. In short, it runs like this:
as §1

In assay [3] the test system is Plasmodium yoelii nigeriensis. Nature of the assay: Antimalarial activity against multidrug-resistant Plasmodium yoelii nigeriensis in mice (Mus musculus) at 24 mg/kg/day peroral dose after 4 days. The following applies: route oral. Summed up:
as §1

The subject of a further assay is Mus musculus. Nature of the assay: Survival of mouse at 48 mg/kg/day, po after 28 days. Summed up: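 Swiss mice (25 ± 1 g) were infected with 1 × 10⁶ parasitized RBC on day 0. Five mice per dose were treated orally on days 0–3, twice daily, in groundnut oil or 5% NaHCO₃. Parasitemia was followed by thin smears to day 28. Protection is the percentage of treated mice surviving beyond day 28. β-Arteether served as positive control.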

Assay [4] has as its system Plasmodium yoelii nigeriensis. Nature of the assay: Antimalarial activity against multidrug-resistant Plasmodium yoelii nigeriensis in mice (Mus musculus) at 30 mg/kg/day peroral dose after 4 days. The following applies: route oral.
In assay [5] the test system is Plasmodium yoelii nigeriensis. Nature of the assay: Antimalarial activity against multidrug-resistant Plasmodium yoelii nigeriensis in mice (Mus musculus) at 100 mg/kg/day peroral dose after 4 days. The note with it: route oral.

For `C=C(c1ccc(-c2ccccc2)cc1)C1COC2(CCC(=CC(=O)OCC)CC2)OO1` (centres undefined), the Activity in assay [1] came to 100%; in assay [2], 93%.

The compound `C=C(c1ccccc1)C1COC2(CCC(=C(C)C(=O)OCC)CC2)OO1` (centres undefined) had an Activity in assay [1] of 39%.

Consider `C=C(c1ccccc1)C1COC2(CCC(OC(=O)CCC(=O)O)CC2)OO1` (centres undefined), for which the Activity in assay [1] worked out at 82%.

Consider `C=C(c1ccccc1)C1COC2(CCC(O)(CC(=O)OCC)CC2)OO1` (stereo in doubt; 24a), for which the Activity in assay [1] is on record as 87%.

Consider `C=C(c1ccc(C)cc1)C1COC2(CCC(=CC(=O)OCC)CC2)OO1` (centres undefined), for which the Activity in assay [3], in assay [1] and in assay [2] was 100% each time.

Turning to `CCO[C@H]1O[C@@H]2O[C@@]3(C)CC[C@H]4[C@H](C)CC[C@@H]([C@H]1C)[C@@]24OO3` [ARTEMOTIL], the Activity in assay [3] and in assay [2] was 100% in each case.

For the compound `C=C(c1ccccc1)C1COC2(CCC(C)(O)CC2)OO1` (centres undefined), in assay [1], the Activity stood at 92%.

Take `C=C(c1ccc2ccccc2c1)C1COC2(CCC(=O)CC2)OO1` (centres undefined): the Activity in assay [1] is on record as 15%.

In turn, `C=C(c1ccc(C2CCCCC2)cc1)C1COC2(CCC(=O)CC2)OO1` (centres undefined) had an Activity in assay [1] of 100%.

Regarding `C=C(c1ccc(C2CCCCC2)cc1)C1COC2(CCC(=CC(=O)OCC)CC2)OO1` (centres undefined), the Activity in assay [1] was determined as 100%; in assay [2], 100%; in the assay with Mus musculus, 40%.

As to `C=C(c1ccc(Cl)cc1)C1COC2(CCC(O)CC2)OO1` (centres undefined), the Activity in assay [1] turned out to be 74%.

As to `C=C(c1ccc(-c2ccccc2)cc1)C1COC2(CCC(O)(CC(=O)OCC)CC2)OO1` (stereo in doubt; 25b), the Activity in assay [1] was determined as 97%.

With `C=C(c1ccc(-c2ccccc2)cc1)C1COC2(CCC(O)(CC(=O)OCC)CC2)OO1` (stereo in doubt; 25a), the Activity in assay [1] is given as 93%.

Turning to `C=C(c1ccccc1)C1COC2(CCC(=CC(=O)OCC)CC2)OO1` (centres undefined), the Activity in assay [3] stood at 99%; in assay [1] it was 100%; in assay [2] it was 100%.

In turn, `C=C(c1ccc(Cl)cc1)C1COC2(CCC(=C(C)C(=O)OCC)CC2)OO1` (centres undefined) returned an Activity in assay [1] of 87%.

For `CCN(CC)CCCC(C)Nc1ccnc2cc(Cl)ccc12` (centres undefined) [CHLOROQUINE], the Activity in assay [4] and in assay [5] was 100% throughout.

In assay [1], `C=C(c1ccc(-c2ccccc2)cc1)C1COC2(CCC(=O)CC2)OO1` (centres undefined) gave an Activity of 92%.

In the case of `C=C(c1ccccc1)C1COC2(CCC(O)(c3ccccc3)CC2)OO1` (centres undefined), the Activity in assay [1] is listed as 95%.

For the compound `C=C(c1ccc(Cl)cc1)C1COC2(CCC(=O)CC2)OO1` (centres undefined), the Activity in assay [1] came to 18%.

Regarding `C=C(c1ccc(-c2ccccc2)cc1)C1COC2(CCC(OC(=O)CCC(=O)O)CC2)OO1` (centres undefined), the Activity in assay [1] is on record as 99%.

In turn, `C=C(c1ccc(Cl)cc1)C1COC2(CCC(O)(CC(=O)OCC)CC2)OO1` (stereo in doubt; 26a) displayed an Activity in assay [1] of 31%.

`C=C(c1ccc2ccccc2c1)C1COC2(CCC(=C(C)C(=O)OCC)CC2)OO1` (centres undefined): the Activity in assay [1] was determined as 97%.

As for `OC(c1cc(C(F)(F)F)nc2c(C(F)(F)F)cccc12)C1CCCCN1` (centres undefined) [MEFLOQUINE], the Activity in assay [4] and in assay [5] was 100% each time.

Consider `C=C(c1ccc(OC)cc1)C1COC2(CCC(=O)CC2)OO1` (centres undefined), for which the Activity in assay [1] worked out at 32%.

With `C=C(c1ccc(C)cc1)C1COC2(CCC(OC(=O)CCC(=O)O)CC2)OO1` (centres undefined), the Activity in assay [1] is reported as 97%.

As to `C=C(c1ccc(OC)cc1)C1COC2(CCC(=C(C)C(=O)OCC)CC2)OO1` (centres undefined), in assay [1], the Activity came out at 18%.

As for `C=C(c1ccccc1)C1COC2(CCC(=O)CC2)OO1` (centres undefined), the Activity in assay [1] is given as 7%.

In turn, `C=C(c1ccc(C)cc1)C1COC2(CCC(O)CC2)OO1` (centres undefined) had an Activity in assay [1] of 37%.

With `C=C(c1ccc(-c2ccccc2)cc1)C1COC2(CCC(=C(C)C(=O)OCC)CC2)OO1` (centres undefined), the Activity in assay [1] and in assay [2] was 100% throughout.

`C=C(c1ccccc1)C1COC2(CCC(O)(CC(=O)OCC)CC2)OO1` (stereo in doubt; 24b) displayed an Activity in assay [1] of 37%.

For the compound `C=C(c1ccc(Cl)cc1)C1COC2(CCC(OC(=O)CCC(=O)O)CC2)OO1` (centres undefined), the Activity in assay [1] is recorded as 39%.

For `C=C(c1ccc(-c2ccccc2)cc1)C1COC2(CCC(O)CC2)OO1` (centres undefined), the Activity in assay [1] is 91%.

As for `C=C(c1ccc2ccccc2c1)C1COC2(CCC(=CC(=O)OCC)CC2)OO1` (centres undefined), the Activity in assay [3], in assay [1] and in assay [2] was 100% throughout.

Take `C=C(c1ccc(C2CCCCC2)cc1)C1COC2(CCC(=C(C)C(=O)OCC)CC2)OO1` (centres undefined): the Activity in assay [1] stood at 100%.

`C=C(c1ccc(Cl)cc1)C1COC2(CCC(O)(CC(=O)OCC)CC2)OO1` (stereo in doubt; 26b): the Activity in assay [1] was 74%.

On to `C=C(c1ccc(OC)cc1)C1COC2(CCC(=CC(=O)OCC)CC2)OO1` (centres undefined), for which the Activity turned out to be 100% in assay [1], 100% in assay [2] and 40% with Mus musculus.

As for `C=C(c1ccc(C)cc1)C1COC2(CCC(=C(C)C(=O)OCC)CC2)OO1` (centres undefined), in assay [1], the Activity was found to be 100%.

With `CCCCN(CCCC)CCC(O)c1cc2c(Cl)cc(Cl)cc2c2cc(C(F)(F)F)ccc12` (centres undefined) [HALOFANTRINE], the Activity in assay [4] and in assay [5] was 100% in each case.

Regarding `C=C(c1ccccc1)C1COC2(CCC(O)CC2)OO1` (centres undefined), in assay [1], the Activity is on record as 78%.

In assay [1], `C=C(c1ccc(C)cc1)C1COC2(CCC(=O)CC2)OO1` (centres undefined) gave an Activity of 7%.

Take `C=C(c1ccc(Cl)cc1)C1COC2(CCC(=CC(=O)OCC)CC2)OO1` (centres undefined): the Activity in assay [3], in assay [1] and in assay [2] was 100% each time.
